# Assays:
# Format in all cases: functional
# Set-up in all cases: scale not given: the % may be the effect or the level left
# CCRF-CEM = assay: Growth inhibition of human CCRF-CEM cells assessed tumor cell growth at 10^-5 M
# Summary of the method: (§1)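 NCI 60-human-tumor-cell-line panel screen. Each compound was tested at a single concentration of 10^-5 M, and percent growth of tumor cells was recorded for each cell line. Growth inhibition was expressed from these percent-growth values.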
# HL-60(TB) = assay: Growth inhibition of human HL-60(TB) cells assessed tumor cell growth at 10^-5 M
# Summary of the method: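 HL-60(TB), part of the 60-line panel, tested at a single concentration of 10^-5 M. The read-out is percent tumor cell growth relative to untreated growth.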
# K562 = assay: Growth inhibition of human K562 cells assessed tumor cell growth at 10^-5 M; summary of the method: as §1
# MOLT-4 = assay: Growth inhibition of human MOLT4 cells assessed tumor cell growth at 10^-5 M; summary of the method: as §1
# [1] = Growth inhibition of human […] cells assessed tumor cell growth at 10^-5 M; summary of the method: as §1
# A549 = assay: Growth inhibition of human A549 cells assessed tumor cell growth at 10^-5 M; summary of the method: as §1
# EKVX = assay: Growth inhibition of human EKVX cells assessed tumor cell growth at 10^-5 M; summary of the method: as §1
# HOP-62 = assay: Growth inhibition of human HOP62 cells assessed tumor cell growth at 10^-5 M; summary of the method: as §1
# HOP-92 = assay: Growth inhibition of human HOP92 cells assessed tumor cell growth at 10^-5 M; summary of the method: as §1
# NCI-H226 = assay: Growth inhibition of human NCI-H226 cells assessed tumor cell growth at 10^-5 M; summary of the method: as §1
# NCI-H23 = assay: Growth inhibition of human NCI-H23 cells assessed tumor cell growth at 10^-5 M; summary of the method: as §1
# NCI-H322M = assay: Growth inhibition of human NCI-H322M cells assessed tumor cell growth at 10^-5 M; summary of the method: as §1
# NCI-H460 = assay: Growth inhibition of human NCI-H460 cells assessed tumor cell growth at 10^-5 M; summary of the method: as §1
# NCI-H522 = assay: Growth inhibition of human NCI-H522 cells assessed tumor cell growth at 10^-5 M; summary of the method: as §1
# COLO 205 = assay: Growth inhibition of human COLO205 cells assessed tumor cell growth at 10^-5 M; summary of the method: as §1
# HCT-116 = assay: Growth inhibition of human HCT116 cells assessed tumor cell growth at 10^-5 M; summary of the method: as §1
# HCT-15 = assay: Growth inhibition of human HCT15 cells assessed tumor cell growth at 10^-5 M; summary of the method: as §1
# HT-29 = assay: Growth inhibition of human HT-29 cells assessed tumor cell growth at 10^-5 M; summary of the method: as §1
# KM12 = assay: Growth inhibition of human KM12 cells assessed tumor cell growth at 10^-5 M; summary of the method: as §1
# SW-620 = assay: Growth inhibition of human SW620 cells assessed tumor cell growth at 10^-5 M
# Summary of the method: (§2)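 Single-dose screen at 10^-5 M across the 60 human tumor cell line panel, run to NCI standards. The value is the percent growth of each cell line in the presence of compound. Compounds active at this dose moved on to five-concentration testing (10^-4 to 10^-8 M).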
# SF-268 = assay: Growth inhibition of human SF268 cells assessed tumor cell growth at 10^-5 M; summary of the method: as §1
# SF-295 = assay: Growth inhibition of human SF295 cells assessed tumor cell growth at 10^-5 M; summary of the method: as §1
# SF-539 = assay: Growth inhibition of human SF539 cells assessed tumor cell growth at 10^-5 M; summary of the method: as §1
# SNB-19 = assay: Growth inhibition of human SNB19 cells assessed tumor cell growth at 10^-5 M; summary of the method: as §2
# SNB-75 = assay: Growth inhibition of human SNB75 cells assessed tumor cell growth at 10^-5 M; summary of the method: as §2
# U-251 = assay: Growth inhibition of human U251 cells assessed tumor cell growth at 10^-5 M; summary of the method: as §2
# LOX IMVI = assay: Growth inhibition of human LOXIMVI cells assessed tumor cell growth at 10^-5 M; summary of the method: as §1
# Malme-3M = assay: Growth inhibition of human MALME-3M cells assessed tumor cell growth at 10^-5 M; summary of the method: as §1
# M14 = assay: Growth inhibition of human M14 cells assessed tumor cell growth at 10^-5 M; summary of the method: as §1
# MDA-MB-435 = assay: Growth inhibition of human MDA-MB-435 cells assessed tumor cell growth at 10^-5 M; summary of the method: as §1
# SK-MEL-2 = assay: Growth inhibition of human SK-MEL-2 cells assessed tumor cell growth at 10^-5 M; summary of the method: as §1
# SK-MEL-28 = assay: Growth inhibition of human SK-MEL-28 cells assessed tumor cell growth at 10^-5 M; summary of the method: as §1
# SK-MEL-5 = assay: Growth inhibition of human SK-MEL-5 cells assessed tumor cell growth at 10^-5 M; summary of the method: as §1
# UACC-257 = assay: Growth inhibition of human UACC257 cells assessed tumor cell growth at 10^-5 M; summary of the method: as §2
# UACC-62 = assay: Growth inhibition of human UACC62 cells assessed tumor cell growth at 10^-5 M; summary of the method: as §2
# IGROV-1 = assay: Growth inhibition of human IGROV1 cells assessed tumor cell growth at 10^-5 M; summary of the method: as §1
# OVCAR-3 = assay: Growth inhibition of human OVCAR3 cells assessed tumor cell growth at 10^-5 M; summary of the method: as §1
# OVCAR-4 = assay: Growth inhibition of human OVCAR4 cells assessed tumor cell growth at 10^-5 M; summary of the method: as §1
# OVCAR-5 = assay: Growth inhibition of human OVCAR5 cells assessed tumor cell growth at 10^-5 M; summary of the method: as §1
# OVCAR-8 = assay: Growth inhibition of human OVCAR8 cells assessed tumor cell growth at 10^-5 M; summary of the method: as §1
# NCI/ADR-RES = assay: Growth inhibition of human NCI/ADR-RES cells assessed tumor cell growth at 10^-5 M; summary of the method: as §1
# SK-OV-3 = assay: Growth inhibition of human SKOV3 cells assessed tumor cell growth at 10^-5 M; summary of the method: as §1
# 786-0 = assay: Growth inhibition of human 786-0 cells assessed tumor cell growth at 10^-5 M; summary of the method: as §1
# A498 = assay: Growth inhibition of human A498 cells assessed tumor cell growth at 10^-5 M; summary of the method: as §1
# ACHN = assay: Growth inhibition of human ACHN cells assessed tumor cell growth at 10^-5 M; summary of the method: as §1
# CAKI-1 = assay: Growth inhibition of human Caki1 cells assessed tumor cell growth at 10^-5 M; summary of the method: as §1
# RXF 393 = assay: Growth inhibition of human RXF393 cells assessed tumor cell growth at 10^-5 M; summary of the method: as §1
# SN12C = assay: Growth inhibition of human SN12C cells assessed tumor cell growth at 10^-5 M; summary of the method: as §1
# TK-10 = assay: Growth inhibition of human TK10 cells assessed tumor cell growth at 10^-5 M; summary of the method: as §2
# UO-31 = assay: Growth inhibition of human UO31 cells assessed tumor cell growth at 10^-5 M; summary of the method: as §2
# PC-3 = assay: Growth inhibition of human PC3 cells assessed tumor cell growth at 10^-5 M; summary of the method: as §1
# DU-145 = assay: Growth inhibition of human DU145 cells assessed tumor cell growth at 10^-5 M; summary of the method: as §1
# MCF7 = assay: Growth inhibition of human MCF7 cells assessed tumor cell growth at 10^-5 M; summary of the method: as §1
# MDA-MB-231 = assay: Growth inhibition of human MDA-MB-231 cells assessed tumor cell growth at 10^-5 M; summary of the method: as §1
# [2] = Growth inhibition of human Hs 578T cells assessed tumor cell growth at 10^-5 M; summary of the method: as §1
# BT-549 = assay: Growth inhibition of human BT549 cells assessed tumor cell growth at 10^-5 M; summary of the method: as §1
# MDA-MB-468 = assay: Growth inhibition of human MDA-MB-468 cells assessed tumor cell growth at 10^-5 M; summary of the method: as §1
# HCC 2998 = assay: Growth inhibition of human HCC2998 cells assessed tumor cell growth at 10^-5 M; summary of the method: as §1
# T47D = assay: Growth inhibition of human T47D cells assessed tumor cell growth at 10^-5 M; summary of the method: as §2
smiles,measurement,setting,value
O=C1Nc2ccccc2/C1=C/c1cn(C(=O)c2ccc(Cl)cc2)c2ccccc12,Activity,CCRF-CEM,104.1%
same,Activity,HL-60(TB),150.1%
same,Activity,K562,85.6%
same,Activity,MOLT-4,109.3%
same,Activity,[1],74.5%
same,Activity,A549,101.2%
same,Activity,EKVX,58.9%
same,Activity,HOP-62,110.7%
same,Activity,HOP-92,99.3%
same,Activity,NCI-H226,92.3%
same,Activity,NCI-H23,90.8%
same,Activity,NCI-H322M,126.5%
same,Activity,NCI-H460,107.2%
same,Activity,NCI-H522,85.5%
same,Activity,COLO 205,58.2%
same,Activity,HCT-116,91.5%
same,Activity,HCT-15,92%
same,Activity,HT-29,110%
same,Activity,KM12,40.8%
same,Activity,SW-620,102.4%
same,Activity,SF-268,99.8%
same,Activity,SF-295,114.3%
same,Activity,SF-539,99.3%
same,Activity,SNB-19,99%
same,Activity,SNB-75,87.7%
same,Activity,U-251,99.4%
same,Activity,LOX IMVI,100%
same,Activity,Malme-3M,117.8%
same,Activity,M14,102.4%
same,Activity,MDA-MB-435,109.9%
same,Activity,SK-MEL-2,119.8%
same,Activity,SK-MEL-28,92.9%
same,Activity,SK-MEL-5,97.6%
same,Activity,UACC-257,99.6%
same,Activity,UACC-62,89.3%
same,Activity,IGROV-1,72.6%
same,Activity,OVCAR-3,98.7%
same,Activity,OVCAR-4,78.2%
same,Activity,OVCAR-5,110.2%
same,Activity,OVCAR-8,95%
same,Activity,NCI/ADR-RES,104.2%
same,Activity,SK-OV-3,103.8%
same,Activity,786-0,111.4%
same,Activity,A498,116.3%
same,Activity,ACHN,102.9%
same,Activity,CAKI-1,59%
same,Activity,RXF 393,129.9%
same,Activity,SN12C,95.4%
same,Activity,TK-10,130%
same,Activity,UO-31,74.6%
same,Activity,PC-3,95.6%
same,Activity,DU-145,118.1%
same,Activity,MCF7,59%
same,Activity,MDA-MB-231,77.7%
same,Activity,[2],106%
same,Activity,BT-549,96.4%
same,Activity,MDA-MB-468,97.6%
C=CCn1cc(/C=C2\C(=O)N(c3c(Cl)cccc3Cl)c3ccccc32)c2ccccc21,Activity,HL-60(TB),93.4%
same,Activity,K562,53.6%
same,Activity,MOLT-4,71.8%
same,Activity,[1],86.7%
same,Activity,A549,95.2%
same,Activity,EKVX,80.5%
same,Activity,HOP-62,78.4%
same,Activity,HOP-92,72.1%
same,Activity,NCI-H226,87%
same,Activity,NCI-H23,83.7%
same,Activity,NCI-H322M,96.2%
same,Activity,NCI-H460,64.8%
same,Activity,NCI-H522,88.3%
same,Activity,COLO 205,111.6%
same,Activity,HCC 2998,92.3%
same,Activity,HCT-116,44.8%
same,Activity,HCT-15,48.8%
same,Activity,HT-29,85.4%
same,Activity,KM12,83.7%
same,Activity,SW-620,86.9%
same,Activity,SF-268,77.4%
same,Activity,SF-295,95.1%
same,Activity,SF-539,92.2%
same,Activity,SNB-19,97.4%
same,Activity,SNB-75,71.5%
same,Activity,U-251,63.1%
same,Activity,LOX IMVI,69.8%
same,Activity,Malme-3M,96.3%
same,Activity,M14,84.7%
same,Activity,MDA-MB-435,100.8%
same,Activity,SK-MEL-2,102.6%
same,Activity,SK-MEL-28,109.8%
same,Activity,SK-MEL-5,72.6%
same,Activity,UACC-257,116%
same,Activity,UACC-62,68.7%
same,Activity,IGROV-1,66.4%
same,Activity,OVCAR-3,88.2%
same,Activity,OVCAR-4,79.1%
same,Activity,OVCAR-5,98.9%
same,Activity,OVCAR-8,90.7%
same,Activity,NCI/ADR-RES,84.6%
same,Activity,SK-OV-3,98.2%
same,Activity,786-0,86.2%
same,Activity,A498,107.5%
same,Activity,ACHN,80.5%
same,Activity,CAKI-1,60.9%
same,Activity,RXF 393,93.3%
same,Activity,SN12C,94.9%
same,Activity,TK-10,100.4%
same,Activity,UO-31,56.7%
same,Activity,PC-3,58.2%
same,Activity,DU-145,101.7%
same,Activity,MCF7,89.3%
same,Activity,MDA-MB-231,83.4%
same,Activity,[2],86.4%
same,Activity,BT-549,127.4%
same,Activity,T47D,63.9%
same,Activity,MDA-MB-468,93.3%

# Reference: ChEMBL document CHEMBL1811814, “Synthesis and evaluation of indole, pyrazole, chromone and pyrimidine based conjugates for tumor growth inhibitory activities--development of highly efficacious cytotoxic agents” (Eur J Med Chem, 2010)
